Results collected from several papers.
Each line is one published result; the experiments were not run side by side.
APC: Adenomatous polyposis coli protein (APC, Homo sapiens, UniProt P25054)
HTR1E: 5-hydroxytryptamine receptor 1E (HTR1E, Homo sapiens, UniProt P28566)
AVPR2: Vasopressin V2 receptor (AVPR2, Homo sapiens, UniProt P30518)
Palmitoyl-protein thioesterase 1: Palmitoyl-protein thioesterase 1 (Homo sapiens, UniProt P50897)

Compound | target | assay | measurement | result
CC(C)C[C@H](NC(=O)[C@H](Cc1ccc2ccccc2c1)NC(=O)[C@H](CCC(=O)O)NC(=O)c1ccnc(F)c1)C(=O)NC1CC1c1ccccc1 (stereo partly drawn) | APC | ligand displacement, FP | IC50 | 42700 nM
Cc1nc2n(c(=O)c1CCN1CCC(c3noc4cc(F)ccc34)CC1)CCCC2O (stereo not drawn) | RNA cytidine acetyltransferase (Homo sapiens, UniProt Q9H0A0) | binding, ITC | Kd | 12800 nM
N#C[C@@]12C[C@@H]1[C@@H](n1cnc3c(N[C@@H](C4CCC4)C4CC4)nc(I)nc31)[C@H](O)[C@@H]2O | Adenosine receptor A3 (ADORA3, Homo sapiens, UniProt P0DMS8) | ligand displacement, radioligand | Ki | > 1000 nM
CC(C)C[C@H](NC(=O)[C@H](Cc1ccc2ccccc2c1)NC(=O)[C@H](CCC(=O)O)NC(=O)c1cccc([N+](=O)[O-])c1)C(=O)NC1CC1c1ccccc1 (stereo partly drawn) | APC | ligand displacement, FP | IC50 | 41700 nM
O=C1c2ccccc2S(=O)(=O)N1CCCCN1CCN(c2ncccn2)CC1 | HTR1E | G protein activation, agonist, BRET | EC50 | 628 nM
CCCCCCCC/C=C\CCCCCCCC(=O)O | Myoglobin (MB, Homo sapiens, UniProt P02144, K46M) | binding, absorbance | Kd | 13100 nM
CC(C)=CCNc1ncnc2c1ncn2[C@@H]1O[C@H](CO)[C@@H](O)[C@H]1O | Adenosine receptor A3 (ADORA3, Homo sapiens, UniProt P0DMS8, I253Q) | G protein activation, agonist | EC50 | 80 nM
CC1=NN(/C(=N/c2nnc(C)s2)Nc2ccc(C)c(C)c2)C(c2ccc(C(C)(C)C)cc2)S1 (stereo not drawn) | AVPR2 | cAMP, positive allosteric modulator | EC50 | > 50000 nM
CSc1ncc(Br)c(C(=O)N[C@@H](CCC(=O)O)C(=O)N[C@@H](Cc2ccc3ccccc3c2)C(=O)N[C@@H](CC(C)C)C(=O)NC2CC2c2ccccc2)n1 (stereo partly drawn) | APC | binding, SPR | Kd | 580 nM
CC1=NN(/C(=N\c2ccc(C(F)(F)F)cc2)Nc2nnc(C)s2)C(c2ccc(C)cc2)S1 (stereo not drawn) | AVPR2 | cAMP, positive allosteric modulator | EC50 | 16600 nM
CN1CCN2c3ccccc3Cc3ccccc3C2C1 (stereo not drawn) | HTR1E | G protein activation, agonist, BRET | EC50 | 123 nM
CC1=NN(/C(=N/c2nnc(C)s2)Nc2ccc(C)c(C)c2)C(c2ccc(C(F)(F)F)cc2)S1 (stereo not drawn) | AVPR2 | cAMP, positive allosteric modulator | EC50 | > 50000 nM
OC(c1cc(C(F)(F)F)nc2c(C(F)(F)F)cccc12)C1CCCCN1 (stereo not drawn) | Palmitoyl-protein thioesterase 1 | binding, MST | Kd | 226 nM
CC1=NN(/C(=N\c2ccc(Br)cc2)Nc2nnc(C)s2)C(c2ccc(C)cc2)S1 (stereo not drawn) | AVPR2 | cAMP, positive allosteric modulator | EC50 | 17600 nM
CSc1nccc(C(=O)N[C@@H](CCC(=O)O)C(=O)N[C@@H](Cc2ccc3ccccc3c2)C(=O)N[C@@H](CC(C)C)C(=O)N[C@@H]2C[C@H]2c2ccccc2)n1 | APC | binding, SPR | Kd | 380 nM
CCc1ccc(/N=C(/Nc2nnc(C)s2)N2N=C(C)SC2c2ccc(C)cc2)cc1 (stereo not drawn) | AVPR2 | cAMP, positive allosteric modulator | EC50 | 15800 nM
CCCNC(=O)NS(=O)(=O)c1ccc(Cl)cc1 | Palmitoyl-protein thioesterase 1 | binding, MST | Kd | 201 nM

Compound | target | assay | measurement | result
O=C(CCCCCN1CCN(c2ccccc2-c2ccccc2)CC1)NC1CCCc2ccccc21 (stereo not drawn) | HTR1E | G protein activation, agonist, BRET | EC50 | 1750 nM
CC1=NN(/C(=N/c2nnc(C)s2)Nc2ccc(C)c(C)c2)C(c2ccc(F)c(F)c2)S1 (stereo not drawn) | AVPR2 | cAMP, positive allosteric modulator | EC50 | > 50000 nM
N=C(N)NCCC[C@H](NC(=O)[C@@H](NC(=O)[C@H](Cc1cscn1)NC(=O)CCc1ccccc1)C1CCCCC1)C(=O)c1nc2ccccc2s1 | Transmembrane protease serine 6 (Homo sapiens, UniProt Q8IU80) | cell-free assay | Ki | ~5 nM
CN(C)CCCN1c2ccccc2Sc2ccc(Cl)cc21 | HTR1E | G protein activation, agonist, BRET | EC50 | 2080 nM
CN(C)c1ncnc2c1ncn2[C@@H]1O[C@H](CO)[C@@H](O)[C@H]1O | Adenosine receptor A3 (ADORA3, Homo sapiens, UniProt P0DMS8, L264A) | G protein activation, agonist | EC50 | 4000 nM
COc1cccc(C(=O)N[C@@H](CCC(=O)O)C(=O)N[C@@H](Cc2ccc3ccccc3c2)C(=O)N[C@@H](CC(C)C)C(=O)NC2CC2c2ccccc2)c1 (stereo partly drawn) | APC | ligand displacement, FP | IC50 | 38900 nM
C=CCN1C[C@H](C(=O)N(CCCN(C)C)C(=O)NCC)C[C@@H]2c3cccc4[nH]cc(c34)C[C@H]21 | HTR1E | G protein activation, agonist, BRET | EC50 | 1720 nM
C#Cc1cccc(C(=O)N[C@@H](CCC(=O)O)C(=O)N[C@@H](Cc2ccc3ccccc3c2)C(=O)N[C@@H](CC(C)C)C(=O)NC2CC2c2ccccc2)c1 (stereo partly drawn) | APC | ligand displacement, FP | IC50 | 24000 nM
CC1=NN(/C(=N/c2nnc(C)s2)Nc2ccc(C)c(C)c2)C(c2cccc(-c3ccccc3)c2)S1 (stereo not drawn) | AVPR2 | cAMP, positive allosteric modulator | EC50 | > 50000 nM
CCCN1C[C@H](CSC)C[C@@H]2c3cccc4[nH]cc(c34)C[C@H]21 | HTR1E | G protein activation, agonist, BRET | EC50 | 1900 nM
O=C1c2ccccc2-n2c1nc1ccccc1c2=O | Glutathione S-transferase P (GSTP1, Homo sapiens, UniProt P09211) | binding | Kd | 30100 nM
CN1CCN(Cc2ccc(CNc3cccc4c3CN(C)N(C3CCC(=O)NC3=O)C4=O)cc2)CC1 (stereo not drawn) | Cereblon/Casein kinase I alpha (CSNK1A1/CRBN, Homo sapiens, UniProt P48729+Q96SW2) | protein level, degrader, luciferase | DC50 | 92 nM
CCc1cccc(C(=O)N[C@@H](CCC(=O)O)C(=O)N[C@@H](Cc2ccc3ccccc3c2)C(=O)N[C@@H](CC(C)C)C(=O)NC2CC2c2ccccc2)c1 (stereo partly drawn) | APC | ligand displacement, FP | IC50 | 25100 nM
CC1=NN(/C(=N/c2nnc(C)s2)Nc2ccc(C)c(C)c2)C(c2cc(F)c(F)c(F)c2)S1 (stereo not drawn) | AVPR2 | cAMP, positive allosteric modulator | EC50 | > 50000 nM
CCN1CCC[C@H]1CNC(=O)c1c(O)c(Cl)cc(Cl)c1OC | HTR1E | G protein activation, agonist, BRET | EC50 | 490 nM
CCN(CC)Cc1cc(Nc2ccnc3cc(Cl)ccc23)ccc1O | Palmitoyl-protein thioesterase 1 | binding, MST | Kd | 76 nM
